# Data: ChEMBL document CHEMBL4842356, “Discovery, optimization, and target identification of novel coumarin derivatives as HIV-1 reverse transcriptase-associated ribonuclease H inhibitors” (Eur J Med Chem, 2021)
# Legend:
# [1] = tested on: Human immunodeficiency virus 1; assay: Antiviral activity against wild type HIV1 3B infected in human MT4 cells assessed as protection against virus-induced cytopathic effect incubated for 5 days by MTT assay; assay type: functional, organism-based; conditions: Human immunodeficiency virus 1, 3B, MT4, 120 h
# Summary of the method: (§1)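 MT-4 cells (exponentially growing, resuspended at 6 × 10⁵ cells/mL) were seeded onto serial five-fold compound dilutions and infected with 100–300 CCID₅₀ virus stock, or given medium only (mock). Viability was read by MTT at 540 and 690 nm five days after infection, using the median OD of three wells. EC₅₀ is 50% protection from viral cytopathicity. CC₅₀ is 50% loss of viability in mock-infected cells.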
# [2] = tested on: MT4; assay: Cytotoxicity against mock-infected human MT4 cells assessed as reduction in cell viability measured after 5 days by MTT assay; assay type: functional; conditions: MT4, 120 h, time 5 day; summary of the method: as §1
# [3] = tested on: Human immunodeficiency virus 2; assay: Antiviral activity against HIV2 ROD infected in human MT4 cells assessed as protection against virus-induced cytopathic effect incubated for 5 days by MTT assay; conditions: Human immunodeficiency virus 2, ISOLATE ROD, MT4, 120 h
# [4] = tested on: Human immunodeficiency virus 1; assay: Antiviral activity against HIV1 RES056 infected in human MT4 cells assessed as protection against virus-induced cytopathic effect incubated for 5 days by MTT assay; assay type: functional, organism-based; conditions: Human immunodeficiency virus 1, RES056, MT4, 120 h; summary of the method: as §1
# [5] = target: Human immunodeficiency virus type 1 reverse transcriptase (Human immunodeficiency virus 1, UniProt Q72547); assay: Inhibition of wild type HIV1 Reverse transcriptase RNase H expressed in Escherichia coli using 5'-UUUUUUUUUAGGAUACAUAUGGUUAAAGU-3' oligonucleotide as substrate and DNA21P as primer in presence of [gamma32P]-ATP by PAGE analysis
# Summary of the method: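 Wild-type HIV-1 BH10 RT was expressed in E. coli and purified. RNase H activity was measured on a 31-nt RNA, 5′-³²P-labelled, annealed to a 21-nt DNA (31T/21P). Cleaved substrate was quantified without inhibitor (5% DMSO) and with compound over 0.2–100 µM. IC₅₀ values were taken from dose-response curves.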
# [6] = target: Human immunodeficiency virus type 1 reverse transcriptase (Human immunodeficiency virus 1) (UniProt Q72547); assay: Inhibition of wild type HIV1 Reverse transcriptase RNase H expressed in Escherichia coli at 100 uM using 5'-UUUUUUUUUAGGAUACAUAUGGUUAAAGU-3' oligonucleotide as substrate and DNA21P as primer in presence of [gamma32P]-ATP by PAGE analysis relative to control
# [7] = target: Human immunodeficiency virus type 1 reverse transcriptase (Human immunodeficiency virus 1) (UniProt Q72547); assay: Inhibition of wild type HIV1 Reverse transcriptase RNase H expressed in Escherichia coli at 50 uM using 5'-UUUUUUUUUAGGAUACAUAUGGUUAAAGU-3' oligonucleotide as substrate and DNA21P as primer in presence of [gamma32P]-ATP by PAGE analysis relative to control
smiles,measurement,setting,value
Cc1c(O)c([N+](=O)[O-])cc2cc(C(=O)NC3CCN(S(=O)(=O)N(C)C)CC3)c(=O)oc12,EC50,[1],> 50.8 µM
same,CC50,[2],50.8 µM
same,EC50,[3],> 50.8 µM
O=C(O)c1cc(NC(=O)c2cc3cc([N+](=O)[O-])c(O)c(O)c3oc2=O)ccc1O,EC50,[4],107 µM
same,EC50,[1],101 µM
same,CC50,[2],> 310 µM
same,IC50,[5],20.8 µM
same,EC50,[3],116 µM
Cc1c(O)c([N+](=O)[O-])cc2cc(C(=O)NC3CCN(Cc4ccc(Br)cc4)CC3)c(=O)oc12,EC50,[1],> 72.3 µM
same,CC50,[2],72.3 µM
same,EC50,[3],> 72.3 µM
Cc1c(O)c([N+](=O)[O-])cc2cc(C(=O)Nc3cccc(F)c3)c(=O)oc12,EC50,[1],> 12.5 µM
same,CC50,[2],12.5 µM
same,IC50,[5],> 100 µM
same,inhibition,[6],28.6%
same,EC50,[3],> 12.5 µM
Cc1cccc(CN2CCC(NC(=O)c3cc4cc([N+](=O)[O-])c(O)c(C)c4oc3=O)CC2)c1,EC50,[1],> 3.88 µM
same,CC50,[2],3.88 µM
same,IC50,[5],> 50 µM
same,inhibition,[6],72.1%
same,inhibition,[7],< 10%
same,EC50,[3],> 3.88 µM
Cc1c(O)c([N+](=O)[O-])cc2cc(C(=O)NC3CCN(Cc4ccc(F)cc4)CC3)c(=O)oc12,EC50,[1],> 42.6 µM
same,CC50,[2],42.6 µM
same,EC50,[3],> 42.6 µM
O=C(NC1CCN(Cc2cccc(F)c2)CC1)c1cc2cc([N+](=O)[O-])c(O)c(O)c2oc1=O,EC50,[1],210 µM
same,CC50,[2],> 220 µM
same,IC50,[5],> 50 µM
same,inhibition,[6],57.7%
same,EC50,[3],> 220 µM
Cc1c(O)c([N+](=O)[O-])cc2cc(C(=O)NC3CCN(C(=O)c4ccc([N+](=O)[O-])cc4)CC3)c(=O)oc12,EC50,[1],> 251 µM
same,CC50,[2],> 251 µM
same,EC50,[3],> 251 µM
O=C(Nc1ccc(F)cc1F)c1cc2cc([N+](=O)[O-])c(O)c(O)c2oc1=O,EC50,[1],237 µM
same,CC50,[2],> 330 µM
same,IC50,[5],> 50 µM
same,inhibition,[6],78%
same,inhibition,[7],12%
same,EC50,[3],> 330 µM
Cc1c(O)c([N+](=O)[O-])cc2cc(C(=O)NC3CCN(C(=O)N(C)C)CC3)c(=O)oc12,EC50,[1],> 19.9 µM
same,CC50,[2],19.9 µM
same,EC50,[3],> 19.9 µM
O=C(NC1CCN(Cc2cccc(Cl)c2)CC1)c1cc2cc([N+](=O)[O-])c(O)c(O)c2oc1=O,EC50,[1],> 143 µM
same,CC50,[2],143 µM
same,IC50,[5],> 50 µM
same,inhibition,[6],72.5%
same,inhibition,[7],< 10%
same,EC50,[3],> 143 µM
Cc1c(O)c([N+](=O)[O-])cc2cc(C(=O)NC3CCN(Cc4cccc(Cl)c4)CC3)c(=O)oc12,EC50,[1],> 9.38 µM
same,CC50,[2],9.37 µM
CCCN(C(=O)c1cc2cc([N+](=O)[O-])c(O)c(O)c2oc1=O)[C@@H]1CCc2nc(N)sc2C1,EC50,[4],19.6 µM
same,EC50,[1],28.5 µM
same,CC50,[2],> 271 µM
same,IC50,[5],45.1 µM
same,EC50,[3],144 µM
Cc1c(O)c([N+](=O)[O-])cc2cc(C(=O)Nc3ccccc3F)c(=O)oc12,EC50,[1],> 10.7 µM
same,CC50,[2],10.7 µM
same,EC50,[3],> 10.7 µM
Cc1c(O)c([N+](=O)[O-])cc2cc(C(=O)NC3CCN(Cc4ccccc4)CC3)c(=O)oc12,EC50,[1],> 7.8 µM
same,CC50,[2],7.8 µM
same,EC50,[3],> 7.8 µM
O=C(NC1CCN(Cc2cccc(Br)c2)CC1)c1cc2cc([N+](=O)[O-])c(O)c(O)c2oc1=O,EC50,[1],> 153 µM
same,CC50,[2],153 µM
same,IC50,[5],> 50 µM
same,inhibition,[6],57.4%
same,inhibition,[7],32.4%
same,EC50,[3],> 153 µM
O=C(c1cc2cc([N+](=O)[O-])c(O)c(O)c2oc1=O)N1CCCN(S(=O)(=O)c2ccc3ccncc3c2)CC1,EC50,[4],123 µM
same,EC50,[1],82.7 µM
same,CC50,[2],> 231 µM
same,IC50,[5],68.5 µM
same,EC50,[3],> 231 µM
O=C(NCc1cccc(F)c1)c1cc2cc([N+](=O)[O-])c(O)c(O)c2oc1=O,EC50,[1],> 228 µM
same,CC50,[2],228 µM
same,EC50,[3],> 228 µM
O=C(Nc1ccc(F)cc1)c1cc2cc([N+](=O)[O-])c(O)c(O)c2oc1=O,EC50,[1],> 200 µM
same,CC50,[2],200 µM
same,IC50,[5],> 50 µM
same,inhibition,[6],72.5%
same,inhibition,[7],< 10%
same,EC50,[3],> 200 µM
COC(=O)c1cc(NC(=O)c2cc3cc([N+](=O)[O-])c(O)c(C)c3oc2=O)ccc1O,EC50,[1],> 182 µM
same,CC50,[2],182 µM
same,EC50,[3],> 182 µM
O=C(NC1CCN(Cc2ccc([N+](=O)[O-])cc2)CC1)c1cc2cc([N+](=O)[O-])c(O)c(O)c2oc1=O,EC50,[1],> 101 µM
same,CC50,[2],> 217 µM
same,EC50,[3],> 101 µM
O=C(NC1CCN(Cc2ccc(Cl)cc2)CC1)c1cc2cc([N+](=O)[O-])c(O)c(O)c2oc1=O,EC50,[1],> 21.7 µM
same,CC50,[2],21.7 µM
same,IC50,[5],8.4 µM
same,inhibition,[7],31.8%
same,EC50,[3],> 21.7 µM
Cc1c(O)c([N+](=O)[O-])cc2cc(C(=O)NCc3cccc(F)c3)c(=O)oc12,EC50,[1],> 47.5 µM
same,CC50,[2],47.5 µM
same,EC50,[3],> 47.5 µM
N#Cc1ccc(CN2CCC(NC(=O)c3cc4cc([N+](=O)[O-])c(O)c(O)c4oc3=O)CC2)cc1,EC50,[1],160 µM
same,CC50,[2],> 269 µM
same,EC50,[3],> 269 µM
O=C(NCc1ccccc1F)c1cc2cc([N+](=O)[O-])c(O)c(O)c2oc1=O,EC50,[1],> 259 µM
same,CC50,[2],259 µM
same,EC50,[3],> 259 µM
Cc1c(O)c([N+](=O)[O-])cc2cc(C(=O)Nc3ccc(F)cc3)c(=O)oc12,EC50,[1],> 6.5 µM
same,CC50,[2],6.5 µM
same,EC50,[3],> 6.5 µM
Cc1c(O)c([N+](=O)[O-])cc2cc(C(=O)NC3CCN(Cc4ccc(Cl)cc4)CC3)c(=O)oc12,EC50,[1],167 µM
same,CC50,[2],> 264 µM
same,IC50,[5],> 100 µM
same,inhibition,[6],23.8%
same,EC50,[3],148 µM
CCC1CCN(C2CCN(C(=O)c3cc4cc([N+](=O)[O-])c(O)c(O)c4oc3=O)CC2)CC1,EC50,[4],213 µM
same,EC50,[1],208 µM
same,CC50,[2],> 280 µM
same,IC50,[5],> 250 µM
same,EC50,[3],> 280 µM
Cc1ccc(CN2CCC(NC(=O)c3cc4cc([N+](=O)[O-])c(O)c(C)c4oc3=O)CC2)cc1,EC50,[1],> 276 µM
same,CC50,[2],> 276 µM
same,EC50,[3],> 276 µM
O=C(NCc1ccc(F)cc1)c1cc2cc([N+](=O)[O-])c(O)c(O)c2oc1=O,EC50,[1],> 272 µM
same,CC50,[2],272 µM
same,IC50,[5],> 100 µM
same,inhibition,[6],48%
same,EC50,[3],> 272 µM
Cc1c(O)c([N+](=O)[O-])cc2cc(C(=O)NC3CCN(Cc4cccc(F)c4)CC3)c(=O)oc12,EC50,[1],> 50.5 µM
same,CC50,[2],50.5 µM
same,IC50,[5],45.2 µM
same,EC50,[3],> 50.5 µM
Cc1c(O)c([N+](=O)[O-])cc2cc(C(=O)Nc3ccc(O)c(C(=O)O)c3)c(=O)oc12,EC50,[4],113 µM
same,EC50,[1],121 µM
same,CC50,[2],> 312 µM
same,IC50,[5],9.9 µM
same,EC50,[3],121 µM
Cc1c(O)c([N+](=O)[O-])cc2cc(C(=O)NCc3ccc(F)cc3)c(=O)oc12,EC50,[1],> 44 µM
same,CC50,[2],44 µM
same,EC50,[3],> 44 µM
Cc1c(O)c([N+](=O)[O-])cc2cc(C(=O)NC3CCN(Cc4ccc(C(N)=O)cc4)CC3)c(=O)oc12,EC50,[1],138 µM
same,CC50,[2],> 260 µM
same,IC50,[5],> 50 µM
same,inhibition,[6],87.2%
same,inhibition,[7],37.1%
same,EC50,[3],> 260 µM
O=C(NCc1ccc(F)cc1Cl)c1cc2cc([N+](=O)[O-])c(O)c(O)c2oc1=O,EC50,[1],46.1 µM
same,CC50,[2],266 µM
same,IC50,[5],> 50 µM
same,inhibition,[6],68.6%
same,inhibition,[7],< 10%
same,EC50,[3],> 266 µM
Cc1c(O)c([N+](=O)[O-])cc2cc(C(=O)NCc3ccc(F)cc3Cl)c(=O)oc12,EC50,[1],> 32.5 µM
same,CC50,[2],32.5 µM
same,EC50,[3],> 32.5 µM
Cc1c(O)c([N+](=O)[O-])cc2cc(C(=O)NC3CCN(Cc4cccc(Br)c4)CC3)c(=O)oc12,EC50,[1],> 14.7 µM
same,CC50,[2],14.7 µM
same,IC50,[5],> 50 µM
same,inhibition,[6],62.9%
same,inhibition,[7],< 10%
same,EC50,[3],> 14.7 µM
Cc1c(O)c([N+](=O)[O-])cc2cc(C(=O)NC3CCN(Cc4ccc([N+](=O)[O-])cc4)CC3)c(=O)oc12,EC50,[1],234 µM
same,CC50,[2],> 264 µM
same,EC50,[3],> 259 µM
O=C(NC1CCN(Cc2ccc(Br)cc2)CC1)c1cc2cc([N+](=O)[O-])c(O)c(O)c2oc1=O,EC50,[1],> 112 µM
same,CC50,[2],112 µM
same,IC50,[5],> 100 µM
same,inhibition,[6],47.4%
same,EC50,[3],> 112 µM
Cc1c(O)c([N+](=O)[O-])cc2cc(C(=O)NCc3ccccc3F)c(=O)oc12,EC50,[1],> 45 µM
same,CC50,[2],45 µM
same,IC50,[5],> 100 µM
same,inhibition,[6],38.7%
same,EC50,[3],> 45 µM
